Results: ChEMBL document CHEMBL4311965, “Antimicrobial activity of amphipathic α,α-disubstituted β-amino amide derivatives against ESBL - CARBA producing multi-resistant bacteria; effect of halogenation, lipophilicity and cationic character” (Eur J Med Chem, 2019)
≈ marks a conversion by molar mass, not a printed value.

What was measured:
[1] = Selectivity index, ratio of EC50 for hemolytic activity against human RBC to MIC for antibacterial activity against Staphylococcus aureus ATCC 9144; assay type: toxicity; conditions: human red blood cells (RBC)
In short: (§1)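 Selectivity index is the RBC haemolysis EC50 divided by the MIC against the E. coli or S. aureus reference strain.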

Staphylococcus aureus [2] = assay: Antibacterial activity against Staphylococcus aureus ATCC 9144 cultured in MHB medium assessed as no bacterial growth incubated at 37 degC for 24 hrs by microdilution susceptibility test; assay type: functional; conditions: ATCC 9144, 24 h
In short: (§2)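 Broth microdilution per CLSI M07-A9 with modifications. Inoculum about 2.5–3 x 10⁴ cells/mL in Mueller-Hinton broth, mixed 1:1 with test derivative. DMSO stocks diluted in double-distilled water, final DMSO <1%. Incubation 24 h at 37 °C (20 °C for C. glutamicum). Growth and sterility controls included; oxytetracycline reference.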

Escherichia coli [3] = assay: Antibacterial activity against multidrug-resistant Escherichia coli 50639799 producing Verona integron encoded metallo beta-lactamse-29 cultured in MHB medium assessed as reduction in bacterial growth incubated for 24 hrs by microdilution susceptibility test; assay type: functional; conditions: Escherichia coli, 50639799, 24 h
In short: (§3)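 Broth microdilution per CLSI M07-A9 (modified). Working solutions made from concentrated DMSO stocks kept at r.t., diluted in double-distilled water, final DMSO <1%. Inoculum 1–1.2 x 10⁶ cells/mL in Mueller-Hinton broth, mixed 1:1 with compound. 37 °C, 24 h, four parallels. Read as OD₆₀₀. Where precipitation left residual OD, the point of major OD decrease was taken as the inhibitory concentration.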

Enterococcus faecium [4] = assay: Antibacterial activity against multidrug-resistant Enterococcus faecium 50673722 cultured in BHIB medium assessed as reduction in bacterial growth incubated for 24 hrs by microdilution susceptibility test; assay type: functional; conditions: Enterococcus faecium, 50673722, 24 h
In short: (§4)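 Enterococci grown in Brain Heart Infusion broth, otherwise broth microdilution per CLSI M07-A9 (modified). Concentrated DMSO stocks kept at r.t. and diluted in double-distilled water, final DMSO <1%. Inoculum 1–1.2 x 10⁶ cells/mL mixed 1:1 with compound. 37 °C, 24 h, four parallels. OD₆₀₀ read-out, lowest concentration with no growth.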

Escherichia coli [5] = assay: Antibacterial activity against multidrug-resistant Escherichia coli 50857972 producing imipenem-type carbapenemase-26 cultured in MHB medium assessed as reduction in bacterial growth incubated for 24 hrs by microdilution susceptibility test; assay type: functional; conditions: Escherichia coli, 50857972, 24 h; in short: as §3
Pseudomonas aeruginosa [6] = assay: Antibacterial activity against multidrug-resistant Pseudomonas aeruginosa K34-7 producing Verona integron encoded metallo beta-lactamse-2 cultured in MHB medium assessed as reduction in bacterial growth incubated for 24 hrs by microdilution susceptibility test; assay type: functional; conditions: K34-7, 24 h; in short: as §3
Pseudomonas aeruginosa [7] = assay: Antibacterial activity against Pseudomonas aeruginosa PA01 DSM 19880 (ATCC 15692) cultured in MHB medium assessed as no bacterial growth incubated at 37 degC for 24 hrs by microdilution susceptibility test; assay type: functional; conditions: PAO1 DSM 19880 (ATCC 15692); in short: as §2
Staphylococcus aureus [8] = assay: Antibacterial activity against multidrug-resistant Staphylococcus aureus WIS cultured in MHB medium assessed as reduction in bacterial growth incubated for 24 hrs by microdilution susceptibility test; assay type: functional; in short: as §3
Pseudomonas aeruginosa [9] = assay: Antibacterial activity against multidrug-resistant Pseudomonas aeruginosa 50692172 producing New Delhi metallo-beta-lactamase-1 cultured in MHB medium assessed as reduction in bacterial growth incubated for 24 hrs by microdilution susceptibility test; assay type: functional; conditions: Pseudomonas aeruginosa, 50692172, 24 h; in short: as §3
[10] = Selectivity index, ratio of EC50 for hemolytic activity against human RBC to MIC for antibacterial activity against Escherichia coli ATCC 25922; assay type: toxicity; conditions: human red blood cells (RBC); in short: as §1
Pseudomonas aeruginosa [11] = assay: Antibacterial activity against multidrug-resistant Pseudomonas aeruginosa K44-24 producing imipenem-type carbapenemase-14 cultured in MHB medium assessed as reduction in bacterial growth incubated for 24 hrs by microdilution susceptibility test; assay type: functional; conditions: K44-24, 24 h; in short: as §3
Enterococcus faecium [12] = assay: Antibacterial activity against multidrug-resistant Enterococcus faecium 50901530 cultured in BHIB medium assessed as reduction in bacterial growth incubated for 24 hrs by microdilution susceptibility test; assay type: functional; conditions: Enterococcus faecium, 50901530, 24 h; in short: as §4
Enterococcus faecium [13] = assay: Antibacterial activity against multidrug-resistant Enterococcus faecium TUH50-22 cultured in BHIB medium assessed as reduction in bacterial growth incubated for 24 hrs by microdilution susceptibility test; assay type: functional; conditions: TUH50-22, 24 h; in short: as §4
Staphylococcus aureus [14] = assay: Antibacterial activity against multidrug-resistant Staphylococcus aureus N315 cultured in MHB medium assessed as reduction in bacterial growth incubated for 24 hrs by microdilution susceptibility test; assay type: functional; conditions: N315, 24 h; in short: as §3
HepG2 = assay: Cytotoxicity against human HepG2 cells assessed as reduction in cell viability incubated for 4 hrs by CellTiter 96 Aqueous One Solution Reagent based assay; conditions: HepG2, 4 h
In short: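 HepG2 and MRC-5 cells seeded at 35 000 and 15 000 cells/well respectively, then held overnight at 37 °C, 5% CO₂. Compounds in serum-free MEM Earle's applied for 4 h. MTS reagent (CellTiter 96 AQueous One) added for a further 1 h, absorbance read at 485 nm. Survival expressed relative to medium (negative) and Triton X-100 (positive) controls.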

Klebsiella pneumoniae [15] = assay: Antibacterial activity against multidrug-resistant Klebsiella pneumoniae K66-45 producing New Delhi metallo-beta-lactamase-1 cultured in MHB medium assessed as reduction in bacterial growth incubated for 24 hrs by microdilution susceptibility test; assay type: functional; conditions: K66-45, 24 h; in short: as §3
Klebsiella pneumoniae [16] = assay: Antibacterial activity against multidrug-resistant Klebsiella pneumoniae 50667959 producing Verona integron encoded metallo beta-lactamse-1 cultured in MHB medium assessed as reduction in bacterial growth incubated for 24 hrs by microdilution susceptibility test; assay type: functional; conditions: Klebsiella pneumoniae, 50667959, 24 h; in short: as §3
[17] = Aqueous solubility of the compound in DMSO; assay type: physicochemical

SMILES | selectivity ratio [1] | MIC (Staphylococcus aureus [2]) | MIC (Escherichia coli [3]) | MIC (Enterococcus faecium [4]) | MIC (Escherichia coli [5]) | MIC (Pseudomonas aeruginosa [6]) | MIC (Pseudomonas aeruginosa [7]) | MIC (Staphylococcus aureus [8]) | MIC (Pseudomonas aeruginosa [9]) | selectivity ratio [10] | MIC (Pseudomonas aeruginosa [11]) | MIC (Enterococcus faecium [12]) | MIC (Enterococcus faecium [13]) | MIC (Staphylococcus aureus [14]) | EC50 (HepG2) | MIC (Klebsiella pneumoniae [15]) | MIC (Klebsiella pneumoniae [16]) | solubility [17]
N=C(N)NCCNC(=O)C(CNC(=N)N)(Cc1cc(C(F)(F)F)cc(C(F)(F)F)c1)Cc1cc(C(F)(F)F)cc(C(F)(F)F)c1 | 101 | 2 µg/mL (≈ 3 µM) | 16 µg/mL (≈ 24 µM) | 8 µg/mL (≈ 12 µM) | 32 µg/mL (≈ 47.9 µM) | 32 µg/mL (≈ 47.9 µM) | 4 µg/mL (≈ 5.99 µM) | 8 µg/mL (≈ 12 µM) | 32 µg/mL (≈ 47.9 µM) | 50 | 32 µg/mL (≈ 47.9 µM) | 4 µg/mL (≈ 5.99 µM) | 4 µg/mL (≈ 5.99 µM) | 4 µg/mL (≈ 5.99 µM) | > 64 µg/mL | > 32 µg/mL | > 32 µg/mL | –
NCCNCC(CN)(Cc1ccccc1Br)Cc1ccccc1Br | 13 | 16 µg/mL (≈ 35.1 µM) | 16 µg/mL (≈ 35.1 µM) | 16 µg/mL (≈ 35.1 µM) | 16 µg/mL (≈ 35.1 µM) | 32 µg/mL (≈ 70.3 µM) | 16 µg/mL (≈ 35.1 µM) | 8 µg/mL (≈ 17.6 µM) | 32 µg/mL (≈ 70.3 µM) | 13 | 32 µg/mL (≈ 70.3 µM) | 16 µg/mL (≈ 35.1 µM) | 16 µg/mL (≈ 35.1 µM) | 8 µg/mL (≈ 17.6 µM) | 18 µg/mL (≈ 39.5 µM) | 16 µg/mL (≈ 35.1 µM) | 16 µg/mL (≈ 35.1 µM) | –
N#CC(Cc1cc(C(F)(F)F)cc(C(F)(F)F)c1)(Cc1cc(C(F)(F)F)cc(C(F)(F)F)c1)C(=O)NCCN | 18 | 16 µg/mL (≈ 27.6 µM) | > 32 µg/mL | 16 µg/mL (≈ 27.6 µM) | > 32 µg/mL | > 32 µg/mL | 64 µg/mL (≈ 110 µM) | 16 µg/mL (≈ 27.6 µM) | > 32 µg/mL | 9 | > 32 µg/mL | 16 µg/mL (≈ 27.6 µM) | 8 µg/mL (≈ 13.8 µM) | > 32 µg/mL | 20 µg/mL (≈ 34.5 µM) | > 32 µg/mL | > 32 µg/mL | Soluble
NCCNCC(CN)(Cc1cc(C(F)(F)F)cc(C(F)(F)F)c1)Cc1cc(C(F)(F)F)cc(C(F)(F)F)c1 | 6 | 4 µg/mL (≈ 7.02 µM) | 8 µg/mL (≈ 14 µM) | 4 µg/mL (≈ 7.02 µM) | 8 µg/mL (≈ 14 µM) | 32 µg/mL (≈ 56.2 µM) | 4 µg/mL (≈ 7.02 µM) | 8 µg/mL (≈ 14 µM) | 16 µg/mL (≈ 28.1 µM) | 6 | 32 µg/mL (≈ 56.2 µM) | 8 µg/mL (≈ 14 µM) | 4 µg/mL (≈ 7.02 µM) | 8 µg/mL (≈ 14 µM) | 7 µg/mL (≈ 12.3 µM) | 8 µg/mL (≈ 14 µM) | 8 µg/mL (≈ 14 µM) | –
NCCNCC(CN)(Cc1ccc(F)c2ccccc12)Cc1ccc(F)c2ccccc12 | 14 | 2 µg/mL (≈ 4.61 µM) | 8 µg/mL (≈ 18.5 µM) | 4 µg/mL (≈ 9.23 µM) | 8 µg/mL (≈ 18.5 µM) | 16 µg/mL (≈ 36.9 µM) | 4 µg/mL (≈ 9.23 µM) | 4 µg/mL (≈ 9.23 µM) | 16 µg/mL (≈ 36.9 µM) | 7 | 16 µg/mL (≈ 36.9 µM) | 4 µg/mL (≈ 9.23 µM) | 4 µg/mL (≈ 9.23 µM) | 4 µg/mL (≈ 9.23 µM) | 12 µg/mL (≈ 27.7 µM) | 8 µg/mL (≈ 18.5 µM) | 8 µg/mL (≈ 18.5 µM) | –
